Reference: ChEMBL document CHEMBL3865824, “New (E)-1-alkyl-1H-benzo[d]imidazol-2-yl)methylene)indolin-2-ones: Synthesis, in vitro cytotoxicity evaluation and apoptosis inducing studies” (Eur J Med Chem, 2016)

Assays:
[1] = Cytotoxicity against human MCF7 cells assessed as reduction in cell viability after 48 hrs by MTT assay; type: functional, cell-based; details: MCF7, 48 h
Method in brief: (§1)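 Cells grown in DMEM or MEM with 10% FBS at 37 °C, 5% CO2. Seeded at 1×10^4 cells/well, incubated 48 h, then exposed to compound for 48 h with vehicle control. MTT (5 mg/mL stock) added for 4 h; formazan dissolved in DMSO, absorbance read at 570 nm. Preliminary screen at 50 µM. Compounds giving >50% inhibition were tested for dose-response curves; IC50 derived by linear regression of % inhibition versus concentration. Mean of three independent experiments in triplicate.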

[2] = Cytotoxicity against human MDA-MB-231 cells assessed as reduction in cell viability after 48 hrs by MTT assay; type: functional, cell-based; details: MDA-MB-231, 48 h; method in brief: as §1
[3] = Cell cycle arrest in human MDA-MB-231 cells assessed as accumulation at G0/G1 phase at 4 uM after 24 hrs by propidium iodide staining based FACS analysis (reference value: 50.4 %); type: functional
Method in brief: (§2)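 MDA-MB-231 at 1×10^6 cells/well treated with 1, 2 or 4 µM for 24 h, with a DMSO control. Cells harvested by trypsin, washed with PBS and fixed in 70% ethanol for 30 min at 4 °C. Stained 15 min at room temperature in the dark with PI buffer containing Triton X and DNase-free RNase A. Analysed by flow cytometry; G0/G1, S and G2/M fractions quantified.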

[4] = Cytotoxicity against human A549 cells assessed as reduction in cell viability after 48 hrs by MTT assay; type: functional, cell-based; details: A549, 48 h; method in brief: as §1
[5] = Cytotoxicity against human DU145 cells assessed as reduction in cell viability after 48 hrs by MTT assay; type: functional, cell-based; details: DU-145, 48 h; method in brief: as §1
[6] = Cell cycle arrest in human MDA-MB-231 cells assessed as accumulation at G2/M phase at 4 uM after 24 hrs by propidium iodide staining based FACS analysis (reference value: 26 %); type: functional; method in brief: as §2
[7] = Cell cycle arrest in human MDA-MB-231 cells assessed as accumulation at S phase at 4 uM after 24 hrs by propidium iodide staining based FACS analysis (reference value: 24.6 %); type: functional; method in brief: as §2
[8] = Cytotoxicity against human BT549 cells assessed as reduction in cell viability after 48 hrs by MTT assay; type: functional, cell-based; details: BT-549, 48 h; method in brief: as §1
[9] = Cytotoxicity against human A549 cells assessed as growth inhibition at 50 uM after 48 hrs by MTT assay relative to control; type: functional; details: A549, 48 h, read-out: GI; method in brief: as §1
[10] = Cytotoxicity against […] cells assessed as reduction in cell viability after 48 hrs by MTT assay; type: functional, cell-based; details: 4T1, 48 h; method in brief: as §1
[11] = Cytotoxicity against human BT549 cells assessed as growth inhibition at 50 uM after 48 hrs by MTT assay relative to control; type: functional; details: BT-549, 48 h, read-out: GI; method in brief: as §1
[12] = Selectivity ratio of IC50 for human MCF10A cells to IC50 for human A549 cells; type: ADME, cell-based; details: MCF10A cells versus A549 cells, read-out: Ratio IC50
[13] = Selectivity ratio of IC50 for human MCF10A cells to IC50 for human MDA-MB-231 cells; type: ADME, cell-based, MCF-10A; details: MCF10A cells versus MDA-MB-231 cells, read-out: Ratio IC50
[14] = Selectivity ratio of IC50 for human MCF10A cells to IC50 for human BT549 cells; type: ADME, cell-based, MCF-10A; details: MCF10A cells versus BT549 cells, read-out: Ratio IC50
[15] = Cytotoxicity against human PC3 cells assessed as growth inhibition at 50 uM after 48 hrs by MTT assay relative to control; type: functional; details: PC-3, 48 h, read-out: GI; method in brief: as §1
[16] = Cytotoxicity against human MCF10A cells assessed as reduction in cell viability after 48 hrs by MTT assay; type: toxicity, cell-based, MCF-10A; method in brief: as §1
[17] = Cytotoxicity against […] cells assessed as growth inhibition at 50 uM after 48 hrs by MTT assay relative to control; type: functional; details: Mus musculus, 4T1, 48 h; read-out: GI; method in brief: as §1
[18] = Selectivity ratio of IC50 for human MCF10A cells to IC50 for human MCF7 cells; type: ADME, cell-based, MCF-10A; details: MCF10A cells versus MCF7 cells, read-out: Ratio IC50
[19] = Cytotoxicity against HGC cells assessed as growth inhibition at 50 uM after 48 hrs by MTT assay relative to control; type: functional; details: Homo sapiens, read-out: GI; method in brief: as §1
[20] = Cytotoxicity against human MDA-MB-231 cells assessed as growth inhibition at 50 uM after 48 hrs by MTT assay relative to control; type: functional; details: MDA-MB-231, 48 h, read-out: GI; method in brief: as §1
[21] = Cytotoxicity against human DU145 cells assessed as growth inhibition at 50 uM after 48 hrs by MTT assay relative to control; type: functional; details: DU-145, 48 h, read-out: GI; method in brief: as §1
[22] = Cytotoxicity against human MCF7 cells assessed as growth inhibition at 50 uM after 48 hrs by MTT assay relative to control; type: functional; details: MCF7, 48 h, read-out: GI; method in brief: as §1
[23] = Cytotoxicity against HGC cells assessed as reduction in cell viability after 48 hrs by MTT assay; type: functional, cell-based; details: Homo sapiens; method in brief: as §1
[24] = Selectivity ratio of IC50 for human MCF10A cells to IC50 for human DU145 cells; type: ADME, cell-based, MCF-10A; details: MCF10A cells versus DU145 cells, read-out: Ratio IC50
[25] = Cytotoxicity against human PC3 cells assessed as reduction in cell viability after 48 hrs by MTT assay; type: functional, cell-based; details: PC-3, 48 h; method in brief: as §1
[26] = Selectivity ratio of IC50 for human MCF10A cells to IC50 for […] cells; type: ADME, cell-based, MCF-10A; details: MCF10A cells versus 4TI cells, read-out: Ratio IC50
[27] = Selectivity ratio of IC50 for human MCF10A cells to IC50 for HGC cells; type: ADME, cell-based, MCF-10A; details: MCF10A cells versus HGC cells, read-out: Ratio IC50
[28] = Selectivity ratio of IC50 for human MCF10A cells to IC50 for human PC3 cells; type: ADME, cell-based, MCF-10A; details: MCF10A cells versus PC3 cells, read-out: Ratio IC50

SMILES: CCN(CC)CCNC(=O)c1c(C)[nH]c(/C=C2\C(=O)Nc3ccc(F)cc32)c1C [SUNITINIB]
- IC50 [1]: 23.8 µM
- IC50 [2]: 7.44 µM
- Activity [3]: 67.6%
- IC50 [4]: 14.4 µM
- IC50 [5]: 16.4 µM
- Activity [6]: 13.9%
- Activity [7]: 18.3%
- IC50 [8]: 15.5 µM

SMILES: CC(C)n1c(/C=C2/C(=O)Nc3ccc(Cl)cc32)nc2ccccc21
- IC50 [1]: 24 µM
- inhibition of growth at 50 µM [9]: > 50%
- IC50 [10]: 35.7 µM
- inhibition of growth at 50 µM [11]: > 50%
- IC50 [2]: 25.1 µM
- IC50 [4]: 35.2 µM
- selectivity ratio [12]: 2 to 3
- selectivity ratio [13]: 2 to 3
- selectivity ratio [14]: 2 to 3
- IC50 [5]: 36.4 µM
- inhibition of growth at 50 µM [15]: > 50%
- IC50 at 48 h [16]: 68.8 µM
- inhibition of growth at 50 µM [17]: > 50%
- selectivity ratio [18]: 2 to 3
- inhibition of growth at 50 µM [19]: > 50%
- inhibition of growth at 50 µM [20]: > 50%
- inhibition of growth at 50 µM [21]: > 50%
- inhibition of growth at 50 µM [22]: > 50%
- IC50 [23]: 32.8 µM
- selectivity ratio [24]: 2 to 3
- IC50 [25]: 38.1 µM
- selectivity ratio [26]: 2 to 3
- selectivity ratio [27]: 2 to 3
- selectivity ratio [28]: 2 to 3
- IC50 [8]: 35.1 µM
